Assay results: ChEMBL document CHEMBL1926591, “Synthesis of quinolinomorphinan-4-ol derivatives as δ opioid receptor agonists” (Bioorg Med Chem, 2012)

Columns and labels:
Mu-type opioid receptor [1] = molecular target: Mu-type opioid receptor (Mus musculus, UniProt P42866); test: Displacement of [3H]DAMGO from mu opioid receptor in mouse whole brain membranes without cerebellum; format: cell membranes, Membrane
[2] = molecular target: Delta-type opioid receptor (Mus musculus, UniProt P32300); test: Displacement of [3H]DPDPE from delta opioid receptor in mouse whole brain membranes without cerebellum; format: cell membranes, Membrane
Sequence of Delta-type opioid receptor (Mus musculus, UniProt P32300) (P32300 whole entry): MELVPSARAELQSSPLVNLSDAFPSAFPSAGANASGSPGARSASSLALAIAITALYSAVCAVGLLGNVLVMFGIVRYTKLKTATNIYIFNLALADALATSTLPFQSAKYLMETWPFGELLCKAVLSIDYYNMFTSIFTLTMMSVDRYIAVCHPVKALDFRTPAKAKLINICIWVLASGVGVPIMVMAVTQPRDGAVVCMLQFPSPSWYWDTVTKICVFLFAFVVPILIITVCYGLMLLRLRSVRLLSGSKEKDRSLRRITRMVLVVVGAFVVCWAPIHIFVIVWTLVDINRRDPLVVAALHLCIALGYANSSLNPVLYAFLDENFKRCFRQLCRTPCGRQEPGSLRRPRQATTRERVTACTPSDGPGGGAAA

[3] = molecular target: T1, Kappa-type opioid receptor (Cavia porcellus, UniProt P41144); test: Displacement of [3H]U-69,593 from kappa opioid receptor in guinea pig cerebellum membranes; format: cell membranes, Membrane
T1 sequence (P41144 whole entry): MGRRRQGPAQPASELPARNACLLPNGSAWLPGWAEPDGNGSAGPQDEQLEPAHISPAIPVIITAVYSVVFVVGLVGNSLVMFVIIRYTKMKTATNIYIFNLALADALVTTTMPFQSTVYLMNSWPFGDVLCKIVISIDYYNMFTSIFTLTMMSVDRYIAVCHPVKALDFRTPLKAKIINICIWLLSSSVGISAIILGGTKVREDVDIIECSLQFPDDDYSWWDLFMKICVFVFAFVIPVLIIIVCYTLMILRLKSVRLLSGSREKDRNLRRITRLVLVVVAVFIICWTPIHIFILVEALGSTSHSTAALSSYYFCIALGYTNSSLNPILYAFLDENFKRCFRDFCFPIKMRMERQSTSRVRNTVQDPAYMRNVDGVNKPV

Rattus norvegicus = species: Rattus norvegicus; test: Selectivity ratio of Ki for mu opioid receptor in rat cerebrum membranes to Ki for delta opioid receptor in rat cerebrum membranes; format: cell membranes; conditions: Membrane
Method in brief: (§1)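 Rat cerebrum membranes; mu sites labelled with [³H]DAMGO and delta sites with [³H]DADLE, displaced by varying test concentrations. Nonspecific binding was defined with unlabeled levallorphan. Ki was derived from displacement data using the Cheng–Prusoff equation.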

[4] = Selectivity ratio of Ki for kappa opioid receptor in guinea pig cerebrum membranes to Ki for delta opioid receptor in rat cerebrum membranes; format: cell membranes; conditions: Membrane
Mu-type opioid receptor [5] = molecular target: Mu-type opioid receptor (Rattus norvegicus, UniProt P33535); test: Displacement of [3H]DAMGO from mu opioid receptor in rat cerebrum membranes; format: cell membranes, Membrane; method in brief: as §1
Sequence of Mu-type opioid receptor (Rattus norvegicus, UniProt P33535) (P33535 whole entry): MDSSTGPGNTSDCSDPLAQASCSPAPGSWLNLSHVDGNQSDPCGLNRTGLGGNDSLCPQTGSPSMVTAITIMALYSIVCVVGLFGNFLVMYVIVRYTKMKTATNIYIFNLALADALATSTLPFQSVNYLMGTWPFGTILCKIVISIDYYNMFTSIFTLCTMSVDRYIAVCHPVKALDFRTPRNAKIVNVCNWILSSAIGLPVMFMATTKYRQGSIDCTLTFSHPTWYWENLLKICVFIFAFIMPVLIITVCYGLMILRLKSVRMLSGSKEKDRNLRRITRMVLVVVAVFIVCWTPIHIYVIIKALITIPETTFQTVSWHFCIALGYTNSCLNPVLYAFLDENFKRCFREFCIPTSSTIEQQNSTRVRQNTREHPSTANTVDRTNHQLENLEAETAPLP

[6] = molecular target: Delta-type opioid receptor (Rattus norvegicus, UniProt P33533); test: Displacement of [3H]DADLE from delta opioid receptor in rat cerebrum membranes; format: cell membranes, Membrane; method in brief: as §1
Sequence of Delta-type opioid receptor (Rattus norvegicus, UniProt P33533) (P33533 whole entry): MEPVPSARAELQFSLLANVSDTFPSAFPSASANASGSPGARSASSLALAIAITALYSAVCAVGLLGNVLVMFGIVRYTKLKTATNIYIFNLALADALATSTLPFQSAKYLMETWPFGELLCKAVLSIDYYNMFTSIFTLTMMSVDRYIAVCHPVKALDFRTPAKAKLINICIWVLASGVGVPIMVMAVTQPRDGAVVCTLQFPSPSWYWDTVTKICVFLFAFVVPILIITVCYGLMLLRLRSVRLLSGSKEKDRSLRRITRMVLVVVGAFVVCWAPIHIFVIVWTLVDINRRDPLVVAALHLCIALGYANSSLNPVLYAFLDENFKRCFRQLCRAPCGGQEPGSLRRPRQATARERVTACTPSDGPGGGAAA

[7] = molecular target: T1, Kappa-type opioid receptor; test: Displacement of [3H]U-69,593 from kappa opioid receptor in guinea pig cerebrum membranes; format: cell membranes, Membrane
Method in brief: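 Kappa binding used guinea pig cerebrum membranes labelled with [³H]U-69,593 and displaced by test compound. Nonspecific binding was taken with […] unlabeled U-69,593. Ki was obtained via Cheng–Prusoff.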

[8] = molecular target: T2, Delta-type opioid receptor (Homo sapiens, UniProt P41143); test: Agonist activity at human recombinant delta opioid receptor expressed in human HEK293 cells by [35S]GTPgammaS binding assay; format: functional, cell-based
T2 sequence (P41143 whole entry): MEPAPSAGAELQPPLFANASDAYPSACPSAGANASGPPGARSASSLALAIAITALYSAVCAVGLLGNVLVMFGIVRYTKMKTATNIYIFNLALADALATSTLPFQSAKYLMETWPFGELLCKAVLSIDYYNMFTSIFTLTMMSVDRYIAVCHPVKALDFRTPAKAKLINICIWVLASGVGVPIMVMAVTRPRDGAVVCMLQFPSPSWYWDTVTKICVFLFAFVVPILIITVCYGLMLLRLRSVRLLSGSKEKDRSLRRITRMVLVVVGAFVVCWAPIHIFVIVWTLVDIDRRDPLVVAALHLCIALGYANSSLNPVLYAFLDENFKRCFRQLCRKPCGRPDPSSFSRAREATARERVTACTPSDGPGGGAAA

[9] = molecular target: T2, Delta-type opioid receptor; test: Ratio of (-)TAN-67 EC50 to compound EC50 for human recombinant delta opioid receptor expressed in human HEK293 cells; format: cell-based
Method in brief: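 [³⁵S]GTPγS binding used purchased HEK-293 membranes carrying human recombinant delta receptor. Incubation buffer was 50 mM Tris, 1 mM EDTA, 12.5 mM MgCl₂, 100 mM NaCl and 0.5% BSA. It contained GDP, 0.1 nM [³⁵S]GTPγS and graded compound concentrations. (−)-TAN-67 served as the standard delta agonist.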

[10] = molecular target: T2, Delta-type opioid receptor; test: Ratio of SNC80 EC50 to compound EC50 for human recombinant delta opioid receptor expressed in human HEK293 cells; format: cell-based

Sequence of Mu-type opioid receptor (Mus musculus, UniProt P42866) (P42866 whole entry): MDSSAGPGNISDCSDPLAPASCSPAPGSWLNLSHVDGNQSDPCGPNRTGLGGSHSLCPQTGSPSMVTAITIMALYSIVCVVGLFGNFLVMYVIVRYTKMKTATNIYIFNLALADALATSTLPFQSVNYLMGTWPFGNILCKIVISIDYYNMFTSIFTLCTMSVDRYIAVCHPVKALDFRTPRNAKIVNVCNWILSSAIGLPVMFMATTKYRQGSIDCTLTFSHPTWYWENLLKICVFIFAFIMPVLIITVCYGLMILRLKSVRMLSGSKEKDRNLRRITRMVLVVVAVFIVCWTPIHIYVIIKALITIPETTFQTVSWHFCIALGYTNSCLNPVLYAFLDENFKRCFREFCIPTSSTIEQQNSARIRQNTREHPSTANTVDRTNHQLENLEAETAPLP

Row | Compound | Ki (Mu-type opioid receptor [1]) [nM] | Ki [2] [nM] | Ki [3] [nM] | Ratio Ki (Rattus norvegicus) | Ratio Ki [4] | Ki (Mu-type opioid receptor [5]) [nM] | Ki [6] [nM] | Ki [7] [nM] | EC50 [8] [nM] | Ratio EC50 [9] | Ratio EC50 [10]
1 | Oc1ccc2c(c1)[C@]13CCN(CCc4ccccc4)[C@H](C2)[C@@H]1Cc1cc2ccccc2nc1C3 | 12.5 | 4.68 | 17.9 | – | – | – | – | – | – | – | –
2 | Oc1ccc2c(c1)[C@]13CCN(Cc4ccccc4)[C@H](C2)[C@@H]1Cc1cc2ccccc2nc1C3 | 76.9 | 12.4 | 50 | – | – | – | – | – | – | – | –
3 | CN1CC[C@]2(c3cccc(O)c3)Cc3nc4ccccc4cc3C[C@H]2C1 | – | – | – | 197 | 509 | – | – | – | – | – | –
4 | CC(C)CN1CC[C@]23Cc4nc5ccccc5cc4C[C@H]2[C@H]1Cc1cccc(O)c13 | – | – | – | 265 | 423 | 323 | 1.22 | 516 | 2.34 | – | –
5 | Oc1ccc2c(c1)[C@]13CCN(CC4CC4)[C@H](C2)[C@@H]1Cc1cc2ccccc2nc1C3 | – | – | – | 4.1 | 1.9 | – | – | – | – | 10 | 10
6 | CN1CC[C@]23Cc4nc5ccccc5cc4C[C@H]2[C@H]1Cc1ccc(O)cc13 | 23.2 | 0.29 | 14.3 | 82.4 | 72.9 | – | – | – | – | 10 | 10
7 | CN1CC[C@]23Cc4nc5ccccc5cc4C[C@H]2[C@H]1Cc1cccc(O)c13 | – | – | – | 51.8 | 263 | 51.8 | 1 | 263 | 1.77 | – | –
8 | Oc1ccc2c(c1)[C@]13CCN(CC4CCC4)[C@H](C2)[C@@H]1Cc1cc2ccccc2nc1C3 | 6.31 | 0.12 | 1.07 | – | – | – | – | – | – | – | –
9 | Oc1ccc2c(c1)[C@]13CCN(CC4CCCC4)[C@H](C2)[C@@H]1Cc1cc2ccccc2nc1C3 | 20.1 | 0.35 | 3.54 | – | – | – | – | – | – | – | –
10 | Oc1ccc2c3c1O[C@H]1c4nc5ccccc5cc4C[C@H]4[C@@H](C2)N(CC2CC2)CC[C@]314 | – | – | – | 30.2 | 34.4 | 13 | 0.43 | 14.8 | – | – | –
11 | Oc1cccc2c1[C@]13CCN(CC4CC4)[C@H](C2)[C@@H]1Cc1cc2ccccc2nc1C3 | – | – | – | 548 | 64.8 | 148 | 0.27 | 17.5 | 0.19 | – | –
12 | CC(C)CN1CC[C@]23Cc4nc5ccccc5cc4C[C@H]2[C@H]1Cc1ccc(O)cc13 | – | – | – | 124 | 23.2 | – | – | – | – | 10 | 10
